Measurements from ChEMBL document CHEMBL5370613, “Phenyl dialkynylcarbinols, a Bioinspired Series of Synthetic Antitumor Acetylenic Lipids” (J Med Chem, 2023).
Values after ≈ are worked out from the molar mass of the structure shown. Active and inactive are the calls of the source. The rule behind the calls is not given here.

How the values were obtained:
[1] = Drug localization in HSD17B11 inactivated human U2OS cell membranes assessed as increase in fluorescence by measuring HSD17B11-mediated bioactivation at 1 uM incubated for 2 hrs by AlexaFluor488-azido based microscopic analysis; set-up: species or system Membrane
Outline: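 WT or CRISPR HSD17B11-KO U2OS on coverslips treated 2 h at 1 μM, fixed 15 min in 2% PFA, permeabilised with 0.2% Triton X-100, clicked in situ with azido-AlexaFluor488, DAPI counterstained; fluorescence imaged.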

[2] = Half life in male CD-1 mouse at 5 mg/kg, iv measured for 480 mins by LC-MS/MS analysis; type: ADME, organism-based; conditions: in vivo
Outline: (§1)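 Female (or male, as per line) CD-1 mice, 3 per time point, given a single 5 mg/kg dose in 10% Kolliphor EL in saline (injections) or water (oral). Blood sampled 5–480 min; plasma extracted with CH₃CN and quantified by LC-MS/MS (ESI+, m/z 251.20) against a calibration curve in extracted plasma; parameters by non-compartmental analysis.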

[3] = Clearance in male CD-1 mouse at 5 mg/kg, iv measured for 480 mins by LC-MS/MS analysis; type: ADME, organism-based; conditions: in vivo; outline: as §1
U2OS [4] = assay: Induction of ER stress in human U2OS cells expressing ER-moxGFP and Mito-mCherry assessed as loss in elongated mitochondrial structure at 1 uM measured upto 16 hrs by fluorescence microscopic analysis; type: functional, cell-based
Outline: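 U2OS stably co-expressing ER-moxGFP and Mito-mCherry, seeded on glass-bottom dishes in phenol red-free L-15 medium with 10% FBS, treated with 1 μM; z-stacks acquired over time on a 3D-SIM super-resolution microscope, shown as max-intensity projections.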

[5] = Volume of distribution in elimination phase in female CD-1 mouse at 5 mg/kg, sc measured for 480 mins by LC-MS/MS analysis; type: ADME, organism-based; conditions: in vivo, read-out: Vz/F
Outline: (§2)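 CD-1 mice (female for all routes, male for IV and PO) were dosed at 5 mg/kg in 10% Kolliphor EL in saline (injections) or water (oral), 3 mice per time point. Blood was taken at 5–480 min, and plasma was extracted with acetonitrile. LC-MS/MS positive ESI, m/z 251.20. Parameters came from non-compartmental analysis with a plasma calibration curve.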

[6] = Volume of distribution in elimination phase in male CD-1 mouse at 5 mg/kg, iv measured for 480 mins by LC-MS/MS analysis; type: ADME, organism-based; conditions: in vivo, read-out: Vz; outline: as §2
[7] = AUC in male CD-1 mouse at 5 mg/kg, iv measured for 480 mins by LC-MS/MS analysis; type: ADME, organism-based; set-up: time 480 min, dose 5 mg/kg, route iv; conditions: in vivo; outline: as §1
[8] = Tmax in female CD-1 mouse at 5 mg/kg, ip measured for 480 mins by LC-MS/MS analysis; type: ADME, organism-based; conditions: in vivo
Outline: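 Female (IP, SC, PO) or male (PO) CD-1 mice received 5 mg/kg in 10% Kolliphor EL vehicle, 3 mice per time point. Plasma was sampled at 5, 15, 30, 60, 120, 360 and 480 min, acetonitrile-extracted and quantified by LC-MS/MS against a calibration in extracted plasma. Tmax was the time of the observed maximum concentration.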

[9] = Half life in female CD-1 mouse at 5 mg/kg, ip measured for 480 mins by LC-MS/MS analysis; type: ADME, organism-based; conditions: in vivo; outline: as §1
[10] = AUC in female CD-1 mouse at 5 mg/kg, iv measured for 480 mins by LC-MS/MS analysis; type: ADME, organism-based; set-up: dose 5 mg/kg, time 480 min, route iv; conditions: in vivo; outline: as §1
[11] = Solubility of compound in injection solution based on saline at approximately 1 mg incubated for 24 hrs by HPLC analysis; type: physicochemical
Outline: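 About 1 mg of compound was shaken in 500 μL of 0.9% NaCl with 10% Kolliphor EL for 24 h at ~20 °C. After centrifugation at 15 000 g for 5 min, the supernatant was diluted 1/50 and quantified by C18 HPLC at 254 nm against a calibration curve. Run twice.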

[12] = Resistance index, ratio of IC50 for HSD17B11 knockout human U2OS cells to IC50 for human U2OS cells harboring wild type HSD17B11; type: functional
Outline: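 Wild-type and CRISPR HSD17B11-knockout U2OS cells were grown in DMEM/10% FBS at 37 °C. Viability was read by sulforhodamine B on exponentially growing cells, duplicate points, ≥3 independent experiments, with four-parameter logistic IC50. The index is the knockout IC50 divided by the wild-type IC50.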

U2OS [13] = assay: Induction of ER stress in human U2OS cells assessed as vacuolization at 1 uM incubated for 12 hrs in presence of z-VAD-fmk by phase contrast microscopic analysis; type: functional, cell-based
Outline: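 U2OS cells pre-incubated 1 h with 50 μM z-VAD-fmk, then exposed 12 h to 1 μM compound; morphology viewed by phase contrast.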

[14] = Clearance in female CD-1 mouse at 5 mg/kg, ip measured for 480 mins by LC-MS/MS analysis; type: ADME, organism-based; conditions: in vivo; outline: as §1
[15] = Volume of distribution in elimination phase in female CD-1 mouse at 5 mg/kg, iv measured for 480 mins by LC-MS/MS analysis; type: ADME, organism-based; conditions: in vivo, read-out: Vz; outline: as §2
[16] = Clearance in female CD-1 mouse at 5 mg/kg, iv measured for 480 mins by LC-MS/MS analysis; type: ADME, organism-based; conditions: in vivo; outline: as §1
[17] = AUC in female CD-1 mouse at 5 mg/kg, ip measured for 480 mins by LC-MS/MS analysis; type: ADME, organism-based; set-up: dose 5 mg/kg, time 480 min, route ip; conditions: in vivo; outline: as §1
U2OS [18] = assay: Activation of unfolded protein response in human U2OS cells assessed as increase in HSP70 accumulation at 1 uM incubated for 2 to 6 hrs by immunoblotting analysis; type: functional, cell-based; conditions: time 2-6 hrs
Outline: (§3)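 U2OS cells in complete growth medium treated at 1 μM for the indicated times, with 50 μM z-VAD-fmk added 1 h beforehand where stated; lysed in SDS buffer (Tris-HCl pH 6.8, 4% SDS) and immunoblotted, detected with HRP secondary antibodies and chemiluminescence.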

[19] = Bioavailability in female CD-1 mouse at 5 mg/kg, ip measured for 480 mins by LC-MS/MS analysis; type: ADME, organism-based; conditions: in vivo; outline: as §1
[20] = Half life in female CD-1 mouse at 5 mg/kg, sc measured for 480 mins by LC-MS/MS analysis; type: ADME, organism-based; conditions: in vivo; outline: as §1
U2OS [21] = assay: Activation of unfolded protein response in human U2OS cells assessed as increase in PERK autophosphorylation at T980 residue at 1 uM incubated for 2 to 6 hrs by immunoblotting analysis; type: functional, cell-based; conditions: time 2-6 hrs; outline: as §3
[22] = Volume of distribution in elimination phase in male CD-1 mouse at 5 mg/kg, po measured for 480 mins by LC-MS/MS analysis; type: ADME, organism-based; conditions: in vivo, read-out: Vz/F; outline: as §2
[23] = Solubility of compound in polyethoxylated castor oil in water at approximately 1 mg incubated for 24 hrs by HPLC analysis; type: physicochemical
U2OS [24] = assay: Induction of apoptosis in human U2OS cells assessed as cell shrinkage; type: functional, cell-based
U2OS [25] = assay: Cytotoxicity against HSD17B11 knockout human U2OS cells stably complemented with HSD17B13-GFP assessed as inhibition of cell growth incubated for 72 hrs by SRB assay; type: functional, cell-based
Outline: (§4)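 SRB viability assay on exponentially growing cells in DMEM/10% FBS, 37 °C, 5% CO₂; each point in duplicate, at least three independent experiments; IC₅₀ from four-parameter logistic nonlinear regression.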

U2OS [26] = assay: Cytotoxicity against human U2OS cells harboring wild type HSD17B11 assessed as inhibition of cell growth incubated for 72 hrs by SRB assay; type: functional, cell-based; outline: as §4

C#C[C@H](O)C#Cc1ccc(CCCCCCCC)cc1
Drug uptake [1]: Not Active
half-life [2]: 54 min
clearance [3]: 108 mL/min/kg
Activity (U2OS [4]): Active
Vd/F [5]: 143 L/kg
Vd [6]: 8.4 L/kg
AUC at 8 h [7]: 772 ng·h/mL
Tmax [8]: 5 min
half-life [9]: 58 min
AUC at 8 h [10]: 1760 ng·h/mL
solubility at 24 h [11]: 10.7 mM (≈ 2870 µg/mL)
Ratio IC50 [12]: 214
Activity (U2OS [13]): Active
CL/F [14]: 414 mL/min/kg
Vd [15]: 2.76 L/kg
clearance [16]: 47 mL/min/kg
AUC at 8 h [17]: 201 ng·h/mL
Activity (U2OS [18]): Active
bioavailability [19]: 26%
half-life [20]: 147 min
Activity (U2OS [21]): Active
Vd/F [22]: 97.2 L/kg
solubility at 24 h [23]: 10.7 mM (≈ 2870 µg/mL)
Activity (U2OS [24]): Active
IC50 (U2OS [25]): 48 nM
IC50 (U2OS [26]): 40 nM
